This is an account of results in ChEMBL document CHEMBL2412984, “Indole derivatives as dual-effective agents for the treatment of neurodegenerative diseases: synthesis, biological evaluation, and molecular modeling studies” (Bioorg Med Chem, 2013).

Activity calls are given as the source filed them. The calls are words filed in the database; no cut-off is given here.

Test [1] can be described thus: Antioxidant activity assessed as inhibition of ABTS free radical generation at 17 uM after 20 mins by UV spectrophotometric analysis relative to control. It counts as functional. Summed up:
(§1)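 ABTS radical cation formed by mixing ABTS diammonium salt (96 mg) and potassium persulfate (33 mg) in 25 mL 0.1 M phosphate buffer pH 7.0, then left in the dark at room temperature for 16 h before use. Samples made fresh as 2 mM stocks in methanol/phosphate buffer 1:1 and assayed in triplicate. Absorbance read at 734 nm; %I = (A_blank − A_sample)/A_blank.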

Test [2] is described as follows: Antioxidant activity assessed as inhibition of ABTS free radical generation after 20 mins by UV spectrophotometric analysis relative to control. It counts as functional. The gist of the method:
as §1

Test [3] in a line: Antioxidant activity assessed as inhibition of ABTS free radical generation at 33 uM after 20 mins by UV spectrophotometric analysis relative to control. The class given is functional. Summed up:
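ABTS radical cation was generated from ABTS diammonium salt and potassium persulfate in 0.1 M phosphate buffer, pH 7.0, and left in the dark at room temperature for 16 h before use. Sample stocks (2 mM) were freshly prepared in methanol/phosphate buffer 1:1 and tested in triplicate. Absorbance was read at 734 nm, with inhibition calculated as %I = (A_blank − A_sample)/A_blank.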

In test [4] the target is Glutamate receptor ionotropic, NMDA 2B (Rattus norvegicus, UniProt Q00960). In words: Displacement of [3H]-ifenprodil from Wistar rat cerebral cortex GluN2B after 120 mins. It counts as tissue-based. Summed up:
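Membranes from cerebral cortices of male Wistar-derived rats (175 g) prepared in Tris–HCl pH 7.4. A 5 mg aliquot was incubated with 2 nM [3H]ifenprodil plus 5 μM GBR-12909, which blocks non-polyamine-sensitive sites, for 120 min at 4 °C. Nonspecific binding defined with 10 μM ifenprodil. Membranes filtered, washed and counted. Three test concentrations run in duplicate.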
For orientation: Displacement assays read how much labelled ligand stays bound in the presence of the test substance.

Sequence of Glutamate receptor ionotropic, NMDA 2B (Q00960 whole entry): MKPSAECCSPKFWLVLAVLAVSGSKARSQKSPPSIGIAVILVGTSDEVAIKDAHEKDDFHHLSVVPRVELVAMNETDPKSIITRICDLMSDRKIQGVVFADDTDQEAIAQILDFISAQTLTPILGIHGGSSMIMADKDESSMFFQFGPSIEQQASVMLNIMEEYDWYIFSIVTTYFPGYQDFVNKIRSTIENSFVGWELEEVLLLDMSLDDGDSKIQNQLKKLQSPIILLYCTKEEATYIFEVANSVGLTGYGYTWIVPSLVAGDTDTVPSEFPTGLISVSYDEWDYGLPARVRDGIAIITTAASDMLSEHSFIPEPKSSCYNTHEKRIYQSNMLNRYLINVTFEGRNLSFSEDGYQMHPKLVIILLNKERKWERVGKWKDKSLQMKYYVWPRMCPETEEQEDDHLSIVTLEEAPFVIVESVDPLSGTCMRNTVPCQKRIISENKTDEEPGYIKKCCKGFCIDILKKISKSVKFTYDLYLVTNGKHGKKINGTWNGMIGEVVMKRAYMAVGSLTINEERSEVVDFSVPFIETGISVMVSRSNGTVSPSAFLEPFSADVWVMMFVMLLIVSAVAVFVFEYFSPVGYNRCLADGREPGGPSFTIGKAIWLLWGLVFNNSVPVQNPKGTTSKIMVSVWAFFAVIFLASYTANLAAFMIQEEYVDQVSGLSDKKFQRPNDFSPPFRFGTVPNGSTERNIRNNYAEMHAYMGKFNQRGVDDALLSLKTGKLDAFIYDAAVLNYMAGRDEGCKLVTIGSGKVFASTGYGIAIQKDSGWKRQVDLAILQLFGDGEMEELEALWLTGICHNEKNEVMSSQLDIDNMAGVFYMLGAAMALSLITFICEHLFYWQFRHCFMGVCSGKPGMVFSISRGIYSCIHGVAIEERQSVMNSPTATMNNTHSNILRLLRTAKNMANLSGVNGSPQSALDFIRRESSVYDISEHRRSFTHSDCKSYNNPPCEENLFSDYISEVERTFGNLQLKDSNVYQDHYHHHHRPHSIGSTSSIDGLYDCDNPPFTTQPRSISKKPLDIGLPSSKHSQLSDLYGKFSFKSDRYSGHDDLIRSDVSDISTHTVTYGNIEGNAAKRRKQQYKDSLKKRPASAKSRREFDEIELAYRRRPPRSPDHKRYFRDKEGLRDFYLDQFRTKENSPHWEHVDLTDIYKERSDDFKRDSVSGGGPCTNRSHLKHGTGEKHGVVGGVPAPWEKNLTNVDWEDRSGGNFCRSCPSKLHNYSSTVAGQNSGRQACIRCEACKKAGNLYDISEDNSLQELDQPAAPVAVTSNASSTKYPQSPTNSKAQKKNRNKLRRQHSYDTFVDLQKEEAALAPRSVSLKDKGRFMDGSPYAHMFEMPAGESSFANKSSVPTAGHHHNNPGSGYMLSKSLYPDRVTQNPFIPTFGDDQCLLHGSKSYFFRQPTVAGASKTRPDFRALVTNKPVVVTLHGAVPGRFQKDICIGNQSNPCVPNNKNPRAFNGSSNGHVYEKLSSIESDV

For the molecule `O=C(O)c1cc(O)c(O)c(O)c1`, the inhibition in test [1] is over 94.1%. The same measure, in the same setting: under `O=C(O)/C=C/c1ccc(O)c(O)c1` stands 71.5%.

For the molecule `O=C(CN1CCC(Cc2ccccc2)CC1)c1c[nH]c2ccc(O)cc12`, the inhibition is over 92.1% in test [1] and “Dose-dependent effect” in test [2]. With `O=C(CN1CCC(Cc2ccccc2)CC1)c1c[nH]c2cc(O)ccc12`, the inhibition in test [1] is over 93.9%; in test [2] it was “Dose-dependent effect”. On the same counts, the results for `O=C(C(=O)N1CCC(Cc2ccccc2)CC1)c1c[nH]c2ccc(O)cc12` are 80.1% and “Dose-dependent effect”.

`c1ccc2[nH]ccc2c1`: the inhibition in test [3] amounted to 25%. Moreover, the inhibition entry in test [1] is “inactive”. Turning to `O=C(C(=O)N1CCC(Cc2ccccc2)CC1)c1c[nH]c2cc(O)ccc12`, the results for the inhibition in test [1] and in test [2] were 70.7% and “Dose-dependent effect”, respectively. Regarding `O=C(NC1CCN(CC(=O)c2c[nH]c3ccc(O)cc23)CC1)c1ccc(O)c(O)c1`, the inhibition is over 94.1% in test [1] and “Dose-dependent effect” in test [2]. This molecule registered a 50% inhibitory concentration (IC50) in test [4] of 660 nM.

In the case of `COc1ccc2[nH]ccc2c1`, the inhibition in test [3] is 47.6%. Moreover, the inhibition entry in test [1] is “inactive”.

The term inhibition denotes the change of the read-out against control, counted positive when it falls. One may read the IC50 as the point on the concentration scale where inhibition reaches its midpoint. A low value points to higher potency.
